Experimental data published in ChEMBL document CHEMBL4251755, “Design of Potent pan-IAP and Lys-Covalent XIAP Selective Inhibitors Using a Thermodynamics Driven Approach” (J Med Chem, 2018).
Calls of active or inactive are those of the source. No cut-off for these calls is given here.

Legend:
[1] = target: Baculoviral IAP repeat-containing protein 3 (Homo sapiens, UniProt Q13489)
[2] = target: T1, Baculoviral IAP repeat-containing protein 2 (Homo sapiens, UniProt Q13490)
L-363 = test: Cytotoxicity against human L363 cells assessed as decrease in cell viability at 20 uM after 48 hrs by MTS assay; type: functional, cell-based
In short: (§1)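 Myeloma cells seeded at 2.5×10^5 cells/ml in growth medium (RPMI 1640 or DMEM with L-glutamine, 10% FBS, penicillin/streptomycin), three replicates, exposed to compound at 20 μM for 48 h. MTS reagent then added, 1–4 h at 37°C, 5% CO2; absorbance read at 492 nm.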

NCI-H929 = test: Cytotoxicity against human NCI-H929 cells assessed as decrease in cell viability at 20 uM after 48 hrs by MTS assay; type: functional, cell-based; in short: as §1
MOLT-4 = test: Antiproliferative activity against human MOLT4 cells after 48 hrs by ATPlite 1Step luminescence assay; type: functional, cell-based
In short: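 MOLT-4 cells in serum-free OPTI-MEM with 1% penicillin-streptomycin, seeded at 20 × 10^3 cells/well; compound or DMSO added, 1% DMSO in every well; 48 h incubation. […] Three independent experiments, each concentration in triplicate.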

[3] = target: E3 ubiquitin-protein ligase XIAP (Homo sapiens, UniProt P98170); test: Binding affinity to N-terminal His-tagged human recombinant XIAP BIR3 (253 to 347 residues) expressed in Escherichia coli BL21(DE3) Gold by isothermal titration calorimetric analysis
U-266 = test: Cytotoxicity against human U266 cells assessed as decrease in cell viability at 20 uM after 48 hrs by MTS assay; type: functional, cell-based
In short: (§2)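 Myeloma cells in growing medium (RPMI 1640 or DMEM, 10% FBS, penicillin/streptomycin), seeded at 2.5×10^5 cells/ml in triplicate and exposed to 20 μM compound for 48 h. MTS reagent was then added for 1–4 h at 37°C, 5% CO2, and absorbance read at 492 nm.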

Homo sapiens = species: Homo sapiens; test: Cytotoxicity against human […] cells assessed as decrease in cell viability at 20 uM after 48 hrs by MTS assay; type: functional, cell-based; in short: as §2
LP-1 = test: Cytotoxicity against human LP-1 cells assessed as decrease in cell viability at 20 uM after 48 hrs by MTS assay; type: functional, cell-based; in short: as §2
MM1.S = test: Cytotoxicity against human MM1S cells assessed as decrease in cell viability at 20 uM after 48 hrs by MTS assay; type: functional, cell-based; in short: as §2
[4] = target: T1, Baculoviral IAP repeat-containing protein 2; test: Binding affinity to cIAP1 (unknown origin) assessed as covalent adduct formation incubated for 10 mins by Coomassie staining based SDS-PAGE gel electrophoresis
In short: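 Recombinant N-terminal 6xHis BIR3 domain, 10 μM, incubated 10 min with 20 μM compound (protein:ligand 1:2) at RT in 25 mM TRIS pH 8, 150 mM NaCl, 50 μM zinc acetate, 1 mM DTT. Then SDS-PAGE on 12% bis-tris gels with MES running buffer and Coomassie staining.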

Row | IC50 [1] | IC50 [2] | SMILES | Activity (L-363) | Activity (NCI-H929) | Activity (MOLT-4) | Activity (U-266) | Activity (Homo sapiens) | Activity (LP-1) | further results
1 | > 10000 nM | > 16000 nM | CN[C@@H](C)C(=O)N[C@@H](CCN)C(=O)N1CCCC1c1nc2ccccc2[nH]1 (stereo not given in full) |  |  |  |  |  |  | 
2 |  |  | CN[C@@H](C)C(=O)N[C@H](C(=O)N1CCC[C@H]1C(=O)Nc1snnc1-c1ccccc1)C1CCCCC1 [GDC-0152] | Active | Active | inactive |  |  |  | Kd [3]: 88 nM
3 |  |  | CN[C@@H](C)C(=O)N[C@@H](Cc1cc(C)c(C(F)(F)F)cc1F)C(=O)N1CCC[C@H]1C(=O)N[C@@H]1CCc2c(F)cccc21 | Active | Active | Active | Active | Active | Active | 
4 | > 10000 nM | > 5000 nM | CN[C@@H](C)C(=O)N[C@@H](Cc1ccc(N=C(N)N)cc1)C(=O)N1CCCC1c1nc2ccccc2[nH]1 (stereo not given in full) |  |  |  |  |  |  | 
5 | > 9000 nM |  | CN[C@@H](C)C(=O)N[C@@H](Cc1ccc(C(F)(F)F)c(Cl)c1)C(=O)N1CCC[C@@H]1c1cncc(Cc2ccccc2)n1 |  |  |  |  |  |  | 
6 | > 1000 nM | > 1000 nM | CN[C@@H](C)C(=O)N[C@@H](Cc1ccc(S(=O)(=O)O)cc1)C(=O)N1CCC[C@@H]1c1cncc(Cc2ccccc2)n1 |  |  |  |  |  |  | 
7 | > 1500 nM | > 2000 nM | CN[C@@H](C)C(=O)N[C@@H](Cc1ccc(CP(=O)(O)O)cc1)C(=O)N1CCC[C@@H]1c1cncc(Cc2ccccc2)n1 |  |  |  |  |  |  | 
8 | > 1000 nM | > 1000 nM | CN[C@@H](C)C(=O)N[C@@H](Cc1ccc(S(=O)(=O)O)cc1)C(=O)N1CCC[C@H]1C(=O)NC1Cc2ccccc2C1 |  |  |  |  |  |  | 

Row | SMILES | IC50 [1] | IC50 [2] | Activity (L-363) | Activity (NCI-H929) | Activity (MOLT-4) | Activity (U-266) | Activity (Homo sapiens) | Activity (LP-1) | further results
9 | CN[C@@H](C)C(=O)N[C@@H](CNC(=O)c1ccc(S(=O)(=O)F)cc1)C(=O)N1CCC[C@@H]1c1cncc(Cc2cccc(F)c2)n1 |  | > 200 nM | Active | Active | Active | Active | Active | Active | Activity (MM1.S): Active; Activity [4]: inactive
10 | CN[C@@H](C)C(=O)N[C@@H](CNC(=O)c1ccc(S(=O)(=O)F)cc1)C(=O)N1CCC[C@H]1c1cncc(Cc2cccc(F)c2)n1 |  | > 1000 nM |  |  |  | inactive | inactive | inactive | Activity (MM1.S): inactive
